Assay results published in ChEMBL document CHEMBL4321820, “Identification and Optimization of Mechanism-Based Fluoroallylamine Inhibitors of Lysyl Oxidase-like 2/3” (J Med Chem, 2019).
Activity calls are given as the source filed them. The calls are words filed in the database; no cut-off is given here.

Legend:
[1] = Time during which plasma concentration exceed invitro IC50 for recombinant human LOXL2 in BALB/c mouse administered with (Z)-Ethyl1-(4-Amino-2-fluorobut-2-en-1-yl)-3-(3-(N,N-dimethylsulfamoyl)phenyl)-2-methyl-1H-indole-5-carboxylate Hydrochloride at 20 mg/kg, po administered via gavage by HPLC-MS/MS analysis; type: ADME, organism-based; conditions: in vivo
[2] = system: Mus musculus; experiment: Antifibrotic activity in CCl4-induced BALB/c mouse model of liver fibrosis assessed as reduction in liver fibrosis area at 50 mg/kg, po administered for 6 weeks by alpha-SMA staining based microscopy; type: functional, organism-based
Method in brief: (§1)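 Female BALB/c mice given CCl4 i.p. (1 mL/kg of 25% CCl4 in olive oil) twice weekly for 6 weeks; sacrificed 48 h after last dose. Test articles oral, once daily: prophylactic weeks 1-6 or therapeutic weeks 4-6; imatinib control 50 mg/kg daily weeks 1-6. One formalin-fixed liver lobe stained for Picro Sirius Red and α-SMA; fibrotic area as % of total liver area; mean ± SEM, one-way ANOVA with Dunnett's test.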

[3] = system: Mus musculus; experiment: Antifibrotic activity in CCl4-induced BALB/c mouse model of liver fibrosis assessed as liver fibrosis area at 50 mg/kg, po administered for 6 weeks by picro-sirius red staining based microscopy; type: functional, organism-based; method in brief: as §1
[4] = system: Mus musculus; experiment: Effect on plasma AST level in CCl4-induced BALB/c mouse model of liver fibrosis at 50 mg/kg, po administered for 6 weeks; type: ADME, organism-based; conditions: in vivo, 1008 h
Method in brief: (§2)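 CCl4 liver fibrosis in female BALB/c mice: CCl4 i.p. (1 mL/kg 25% in olive oil) twice weekly for 6 weeks, sacrifice 48 h after final injection. Oral once-daily dosing weeks 1-6 or weeks 4-6; imatinib 50 mg/kg daily weeks 1-6. ALT and AST measured in plasma.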

[5] = system: Mus musculus; experiment: Antifibrotic activity in bleomycin-induced C57BL/6 mouse model of lung fibrosis assessed as reduction in Ashcroft score at 50 mg/kg, ip administered on day 7 to 27 and measured on day 28 by H and E staining based microscopy; type: functional; conditions: C57BL/6, ip
Method in brief: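 Female C57BL/6 mice, 6-8 weeks old, under isoflurane received intranasal bleomycin sulphate 0.05 U/mouse in PBS; controls got PBS. Once-daily i.p. treatment days 7-27, n=12/group; imatinib 50 mg/kg i.p. as comparator. Sacrifice at day 28; lung fibrosis scored by Ashcroft score.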

[6] = system: Mus musculus; experiment: Effect on plasma ALT level in CCl4-induced BALB/c mouse model of liver fibrosis at 50 mg/kg, po administered for 6 weeks; type: ADME, organism-based; conditions: in vivo, 1008 h; method in brief: as §2

Question: For `Cc1c(-c2cccc(S(=O)(=O)N(C)C)c2)c2cc(C(=O)O)ccc2n1C/C(F)=C/CN`, which “T>IC50” value [1] is on record?
Answer: > 6 h

Question: With `Cc1ccc(NC(=O)c2ccc(CN3CCN(C)CC3)cc2)cc1Nc1nccc(-c2cccnc2)n1` [IMATINIB] as the molecule, how does the inhibition [2] read?
Answer: Active

Question: What about the inhibition [3] of the same molecule?
Answer: inactive

Question: And the Activity [4]?
Answer: Non-Toxic

Question: And the inhibition in vivo at 50 mg/kg [5]?
Answer: 50 to 70%

Question: What about the Activity [6] of the same molecule?
Answer: Non-Toxic
